Assay results of several laboratories.
Protocols differ between the studies behind these lines.
Target: Proto-oncogene tyrosine-protein kinase Src (SRC, Homo sapiens, UniProt P12931)

| SMILES | test | conditions | endpoint | result |
| --- | --- | --- | --- | --- |
| O=c1[nH]c2ccccc2n1C1CCN(Cc2ccc(-c3[nH]c4cc5ncnc5cc4nc3-c3ccccc3)cc2)CC1 | cell-free assay | 0.5 µM | remaining signal | 103% |
| COc1ncccc1-c1cnn2ccc(N3CCN(C(=O)OC(C)C)CC3)nc12 | binding, competition with immobilised ligand | 1 µM | remaining binding | 100% |
| Cn1cc(-c2cc(F)cc(N3CCn4c(cc5c4CCCC5)C3=O)c2CO)cc(Nc2ccc(N3CCN(C4COC4)CC3)cn2)c1=O | enzyme activity, inhibitor | 0.1 µM | inhibition | 13% |
| c1ccc(C(NCCNC(c2ccccc2)c2ccccc2)c2ccccc2)cc1 | enzyme activity, inhibitor | 10 µM | inhibition | -24% |
| CC(C)(C)c1cc(C=C(C#N)C#N)cc(Br)c1O | enzyme activity, inhibitor | 0.5 µM | remaining activity | 87.4% |
| O=C1c2c(O)cc(O)cc2OC(c2ccc(O)c(O)c2)C1O (stereo not drawn) | enzyme activity, inhibitor | 80 µM | inhibition | 53% |
| Cn1cc(-c2cccc(N3CCc4c(sc5c4CC(C)(C)C5)C3=O)c2CO)cc(Nc2ccncn2)c1=O | enzyme activity, inhibitor | 1 µM | inhibition | 39% |
| C#Cc1n[nH]c2c(-c3cn(C(C)c4ccccn4)c(=O)[nH]c3=O)cc(F)cc12 (stereo not drawn) | enzyme activity, inhibitor | 1 µM | inhibition | 9.4% |
| C[C@H](C(=O)N[C@H]1COc2ccccc2[C@@H]1S(C)(=O)=O)c1ccc(F)cc1 | enzyme activity, inhibitor | 10 µM | inhibition | -5% |
| Cc1nn(C)cc1-c1nc2c(N3CCN(Cc4ccc(Cl)cc4)CC3)c(Cl)cnc2[nH]1 | binding, competition with immobilised ligand | 1 µM | remaining binding | 100% |
| Cn1cncc1[C@](O)(COc1ccc(C#N)cc1-c1ccc(OC(F)(F)F)cc1)c1ccc(C#N)cc1 | cell-free assay, competition with immobilised ligand | 1 µM | remaining binding | 81% |
| Nc1ncc(-c2nc(N3CCOCC3)nc(N3CCOCC3)n2)c(C(F)F)n1 | binding, competition with immobilised ligand | 10 µM | remaining binding | 57% |
